Assay results from ChEMBL document CHEMBL1629600, “Multiple-dose pharmacokinetic behavior of elvucitabine, a nucleoside reverse transcriptase inhibitor, administered over 21 days with lopinavir-ritonavir in human immunodeficiency virus type 1-infected subjects” (Antimicrob Agents Chemother, 2009).

How the values were obtained:
[1] = Drug level in HIV1 infected human plasma at 20 mg administered once every 48 hrs for 21 days in presence of 400 mg of Lopinavir and 100 mg of itonavir administered once every 12 hrs; type: ADME, organism-based; conditions: read-out: Drug uptake
Summary of the method: (§1)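 HIV-infected adults (3.6–5.6 log10 RNA copies/ml) given enteric-coated tablets fasting; lopinavir-ritonavir given with food 2 h later. Plasma drawn on days 1 and 21 predose and at 0.5–24 h postdose. LC-MS/MS assay, range 0.500–100 ng/ml. Noncompartmental analysis gave Cmax, Tmax, C24 (24-h concentration) and linear-trapezoidal AUC0-24. Reported as arithmetic mean (%CV), median (range).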

[2] = Half life in HIV1 infected human at 5 mg qd for 21 days in presence of 400 mg of Lopinavir and 100 mg of itonavir administered once every 12 hrs; type: ADME, organism-based; conditions: in vivo
Summary of the method: (§2)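 Elimination rate constant and t1/2 obtained by noncompartmental analysis after the day-21 dose, using 336 h of terminal-phase sampling. Plasma collected through day 35 (days 25, 28, 35 after stopping). Concentrations measured by LC-MS/MS, range 0.500–100 ng/ml. Eight subjects per cohort; reported as mean (%CV), median (range).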

[3] = Cmax in HIV1 infected human at 20 mg after 24 hrs in presence of 400 mg of Lopinavir and 100 mg of itonavir administered once every 12 hrs; type: ADME, organism-based; set-up: dose 20 mg; conditions: in vivo; summary of the method: as §1
[4] = Drug level in HIV1 infected human plasma at 10 mg qd for 21 days in presence of 400 mg of Lopinavir and 100 mg of itonavir administered once every 12 hrs; type: ADME, organism-based; conditions: read-out: Drug uptake; summary of the method: as §1
[5] = Oral bioavailability in HIV1 infected human at 20 mg after 24 hrs; type: ADME, organism-based; conditions: in vivo
Summary of the method: (§3)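 Population compartmental fit to all plasma concentrations over 804 h. Two-compartment model with two first-order absorption rates, lag times per dose and first-order elimination. Relative bioavailability allowed to differ for day 1, the only dose given before lopinavir-ritonavir. Weighting 1/S², with S² = (a + b×Y)². Parameters expressed relative to F (CL/F, V/F).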

Homo sapiens [6] = assay: Time prior to start absorption at second absorption site in HIV1 infected human at 20 mg administered once every 48 hrs for 21 days in presence of 400 mg of Lopinavir and 100 mg of itonavir administered once every 12 hrs; type: ADME, organism-based; conditions: in vivo; summary of the method: as §3
[7] = Tmax in HIV1 infected human at 5 mg qd for 21 days in presence of 400 mg of Lopinavir and 100 mg of itonavir administered once every 12 hrs; type: ADME, organism-based; conditions: in vivo; summary of the method: as §1
[8] = Tmax in HIV1 infected human at 20 mg after 24 hrs in presence of 400 mg of Lopinavir and 100 mg of itonavir administered once every 12 hrs; type: ADME, organism-based; conditions: in vivo; summary of the method: as §1
[9] = Tmax in HIV1 infected human at 20 mg administered once every 48 hrs for 21 days in presence of 400 mg of Lopinavir and 100 mg of itonavir administered once every 12 hrs; type: ADME, organism-based; conditions: in vivo; summary of the method: as §1
[10] = Drug level in HIV1 infected human plasma at 5 mg after 24 hrs presence of 400 mg of Lopinavir and 100 mg of itonavir; type: ADME; conditions: read-out: Drug uptake; summary of the method: as §1
[11] = Tmax in HIV1 infected human at 5 mg after 24 hrs presence of 400 mg of Lopinavir and 100 mg of itonavir; type: ADME, organism-based; conditions: in vivo; summary of the method: as §1
[12] = Half life in HIV1 infected human at 10 mg qd for 21 days in presence of 400 mg of Lopinavir and 100 mg of itonavir administered once every 12 hrs; type: ADME, organism-based; conditions: in vivo; summary of the method: as §2
[13] = AUC (0 to 24 hrs) in HIV1 infected human at 10 mg after 24 hrs presence of 400 mg of Lopinavir and 100 mg of itonavir; type: ADME, organism-based; set-up: time < 24 hr, dose 10 mg; conditions: plasma; summary of the method: as §1
Homo sapiens [14] = assay: Peripheral volume of distribution with respect to the bioavailability in HIV1 infected human at 20 mg administered once every 48 hrs for 21 days in presence of 400 mg of Lopinavir and 100 mg of itonavir administered once every 12 hrs; type: ADME, organism-based; conditions: in vivo; summary of the method: as §3
[15] = Cmax in HIV1 infected human at 5 mg qd for 21 days in presence of 400 mg of Lopinavir and 100 mg of itonavir administered once every 12 hrs; type: ADME, organism-based; set-up: dose 5 mg; conditions: in vivo; summary of the method: as §1
[16] = Tmax in HIV1 infected human at 10 mg qd for 21 days in presence of 400 mg of Lopinavir and 100 mg of itonavir administered once every 12 hrs; type: ADME, organism-based; conditions: in vivo; summary of the method: as §1
[17] = Cmax in HIV1 infected human at 10 mg after 24 hrs presence of 400 mg of Lopinavir and 100 mg of itonavir; type: ADME, organism-based; set-up: dose 10 mg; conditions: in vivo; summary of the method: as §1
[18] = Tmax in HIV1 infected human at 10 mg after 24 hrs presence of 400 mg of Lopinavir and 100 mg of itonavir; type: ADME, organism-based; conditions: in vivo; summary of the method: as §1
[19] = Cmax in HIV1 infected human at 5 mg after 24 hrs presence of 400 mg of Lopinavir and 100 mg of itonavir; type: ADME, organism-based; set-up: dose 5 mg; conditions: in vivo; summary of the method: as §1
[20] = Cmax in HIV1 infected human at 10 mg qd for 21 days in presence of 400 mg of Lopinavir and 100 mg of itonavir administered once every 12 hrs; type: ADME, organism-based; set-up: dose 10 mg; conditions: in vivo; summary of the method: as §1
[21] = AUC (0 to 24 hrs) in HIV1 infected human at 5 mg after 24 hrs presence of 400 mg of Lopinavir and 100 mg of itonavir; type: ADME, organism-based; set-up: time < 24 hr, dose 5 mg; conditions: plasma; summary of the method: as §1
Homo sapiens [22] = organism: Homo sapiens; assay: Time prior to start absorption at first absorption site in HIV1 infected human at 20 mg after 24 hrs; type: ADME, organism-based; conditions: in vivo; summary of the method: as §3
[23] = Volume of distribution at steady state with respect to the bioavailability in HIV1 infected human at 20 mg administered once every 48 hrs for 21 days in presence of 400 mg of Lopinavir and 100 mg of itonavir administered once every 12 hrs; type: ADME, organism-based; conditions: in vivo, read-out: Vss/F; summary of the method: as §3
Homo sapiens [24] = assay: Distributional clearance with respect to the bioavailability in HIV1 infected human at 20 mg administered once every 48 hrs for 21 days in presence of 400 mg of Lopinavir and 100 mg of itonavir administered once every 12 hrs; type: ADME, organism-based; conditions: in vivo; summary of the method: as §3
[25] = AUC (0 to 24 hrs) in HIV1 infected human at 5 mg qd for 21 days in presence of 400 mg of Lopinavir and 100 mg of itonavir administered once every 12 hrs; type: ADME, organism-based; set-up: time < 24 hr, dose 5 mg; conditions: plasma; summary of the method: as §1
Homo sapiens [26] = assay: Absorption rate constant at second absorption site in HIV1 infected human at 20 mg administered once every 48 hrs for 21 days in presence of 400 mg of Lopinavir and 100 mg of itonavir administered once every 12 hr; type: ADME, organism-based; conditions: in vivo; summary of the method: as §3
[27] = AUC (0 to 24 hrs) in HIV1 infected human at 20 mg after 24 hrs in presence of 400 mg of Lopinavir and 100 mg of itonavir administered once every 12 hrs; type: ADME, organism-based; set-up: time < 24 hr, dose 20 mg; conditions: plasma; summary of the method: as §1
[28] = Terminal half life in HIV1 infected human at 20 mg administered once every 48 hrs for 21 days in presence of 400 mg of Lopinavir and 100 mg of itonavir administered once every 12 hrs; type: ADME, organism-based; conditions: in vivo, read-out: beta t1/2 (converted); summary of the method: as §3
Homo sapiens [29] = assay: Absorption rate constant at first absorption site in HIV1 infected human at 20 mg administered once every 48 hrs for 21 days in presence of 400 mg of Lopinavir and 100 mg of itonavir administered once every 12 hrs; type: ADME, organism-based; conditions: in vivo; summary of the method: as §3
[30] = Drug level in HIV1 infected human plasma at 5 mg qd for 21 days in presence of 400 mg of Lopinavir and 100 mg of itonavir administered once every 12 hrs; type: ADME, organism-based; conditions: read-out: Drug uptake; summary of the method: as §1
[31] = Drug level in HIV1 infected human plasma at 20 mg after 24 hrs in presence of 400 mg of Lopinavir and 100 mg of itonavir administered once every 12 hrs; type: ADME; conditions: read-out: Drug uptake; summary of the method: as §1
[32] = AUC (0 to 24 hrs) in HIV1 infected human at 10 mg qd for 21 days in presence of 400 mg of Lopinavir and 100 mg of itonavir administered once every 12 hrs; type: ADME, organism-based; set-up: dose 10 mg, time < 24 hr; conditions: plasma; summary of the method: as §1
[33] = Half life in HIV1 infected human at 20 mg administered once every 48 hrs for 21 days in presence of 400 mg of Lopinavir and 100 mg of itonavir administered once every 12 hrs; type: ADME, organism-based; conditions: in vivo; summary of the method: as §2
[34] = Apparent oral clearance in HIV1 infected human at 20 mg administered once every 48 hrs for 21 days in presence of 400 mg of Lopinavir and 100 mg of itonavir administered once every 12 hrs; type: ADME, organism-based; conditions: in vivo; summary of the method: as §3
Homo sapiens [35] = assay: Central volume of distribution with respect to the bioavailability in HIV1 infected human at 20 mg administered once every 48 hrs for 21 days in presence of 400 mg of Lopinavir and 100 mg of itonavir administered once every 12 hrs; type: ADME, organism-based; conditions: in vivo; summary of the method: as §3
[36] = Drug level in HIV1 infected human plasma at 10 mg after 24 hrs presence of 400 mg of Lopinavir and 100 mg of itonavir; type: ADME, organism-based; conditions: read-out: Drug uptake; summary of the method: as §1
[37] = Cmax in HIV1 infected human at 20 mg administered once every 48 hrs for 21 days in presence of 400 mg of Lopinavir and 100 mg of itonavir administered once every 12 hrs; type: ADME, organism-based; set-up: dose 20 mg; conditions: in vivo; summary of the method: as §1
[38] = AUC (0 to 24 hrs) in HIV1 infected human at 20 mg administered once every 48 hrs for 21 days in presence of 400 mg of Lopinavir and 100 mg of itonavir administered once every 12 hrs; type: ADME, organism-based; set-up: dose 20 mg, time < 24 hr; conditions: plasma; summary of the method: as §1
Homo sapiens [39] = assay: Time prior to start absorption at first absorption site in HIV1 infected human at 20 mg administered once every 48 hrs for 21 days in presence of 400 mg of Lopinavir and 100 mg of itonavir administered once every 12 hrs; type: ADME, organism-based; conditions: in vivo; summary of the method: as §3
Homo sapiens [40] = organism: Homo sapiens; assay: Time prior to start absorption at second absorption site in HIV1 infected human at 20 mg after 24 hrs; type: ADME, organism-based; conditions: in vivo; summary of the method: as §3

Nc1nc(=O)n([C@@H]2C=C[C@H](CO)O2)cc1F [ELVUCITABINE]
concentration at 21 days [1]: 12 ng/mL | half-life [2]: 92.5 h | Cmax [3]: 39.1 ng/mL | concentration at 21 days [4]: 9.7 ng/mL | bioavailability [5]: 55.4% | Time (Homo sapiens [6]): 1.02 h | Tmax [7]: 7 h | Tmax [8]: 3.75 h | Tmax [9]: 4 h | concentration at 24 h [10]: 0.832 ng/mL | Tmax [11]: 6.63 h | half-life [12]: 112 h | AUC(0-t) at 24 h [13]: 155 ng·h/mL | Vp/F (Homo sapiens [14]): 1618 L | Cmax [15]: 23.1 ng/mL | Tmax [16]: 3.75 h | Cmax [17]: 25.3 ng/mL | Tmax [18]: 3.31 h | Cmax [19]: 7.25 ng/mL | Cmax [20]: 49.9 ng/mL | AUC(0-t) at 24 h [21]: 59.9 ng·h/mL | Time (Homo sapiens [22]): 0.363 h | Vd/F [23]: 1620 L | CLd/F (Homo sapiens [24]): 15.4 L/h | AUC at 24 h [25]: 214 ng·h/mL | ka (Homo sapiens [26]): 0.42 h⁻¹ | AUC at 24 h [27]: 262 ng·h/mL | half-life [28]: 120 h | ka (Homo sapiens [29]): 0.065 h⁻¹ | concentration at 21 days [30]: 4.38 ng/mL | concentration at 24 h [31]: 3.41 ng/mL | AUC at 24 h [32]: 435 ng·h/mL | half-life [33]: 105 h | CL/F [34]: 423 mL/min | Vc/F (Homo sapiens [35]): 6.43 L | concentration at 24 h [36]: 1.87 ng/mL | Cmax [37]: 108 ng/mL | AUC at 24 h [38]: 749 ng·h/mL | Time (Homo sapiens [39]): 0.341 h | Time (Homo sapiens [40]): 0.445 h
